According to ChEMBL document CHEMBL2157924, “Cyclobutane derivatives as novel nonpeptidic small molecule agonists of glucagon-like peptide-1 receptor” (J Med Chem, 2012):
Activity calls are given as the source filed them. The rule behind the calls is not given here.

How the values were obtained:
[1] = target: T1, Glucagon-like peptide 2 receptor (Homo sapiens) (UniProt O95838); assay: Agonist activity at human GLP2R expressed in HEK293 cells assessed as stimulation of cAMP levels incubated for 6 hrs by multiple response element/cAMP response element (MRE/CRE)-driven reporter gene assay; format: functional, cell-based
T1 sequence (whole entry): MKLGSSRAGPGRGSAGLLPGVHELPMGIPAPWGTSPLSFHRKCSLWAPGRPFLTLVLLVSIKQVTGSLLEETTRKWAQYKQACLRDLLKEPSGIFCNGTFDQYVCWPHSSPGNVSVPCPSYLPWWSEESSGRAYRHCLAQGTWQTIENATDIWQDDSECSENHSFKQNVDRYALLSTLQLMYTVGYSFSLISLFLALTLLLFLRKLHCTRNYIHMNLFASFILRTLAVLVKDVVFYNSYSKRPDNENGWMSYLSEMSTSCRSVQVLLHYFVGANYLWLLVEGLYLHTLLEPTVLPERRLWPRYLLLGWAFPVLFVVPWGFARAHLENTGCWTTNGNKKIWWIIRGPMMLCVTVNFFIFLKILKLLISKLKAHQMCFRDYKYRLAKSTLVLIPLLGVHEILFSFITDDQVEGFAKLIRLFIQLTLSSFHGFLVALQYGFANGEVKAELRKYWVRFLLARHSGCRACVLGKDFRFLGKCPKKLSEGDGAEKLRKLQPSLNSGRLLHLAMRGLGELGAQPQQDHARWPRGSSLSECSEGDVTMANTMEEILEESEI
In short: (§1)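 HEK293 cells transiently cotransfected with human GLP-2 receptor or glucagon receptor expression vector plus a luciferase reporter carrying three copies of multiple response element and one cAMP response element. Luciferase activity at different compound concentrations was expressed relative to the respective native peptide (GLP-2 or glucagon, 100%). Mean ± SEM of triplicate experiments.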

[2] = target: T2, Glucagon-like peptide 1 receptor (Rattus norvegicus, UniProt P32301); assay: Agonist activity at rat GLP1R expressed in HEK293 cells assessed as stimulation of cAMP levels incubated for 6 hrs by multiple response element/cAMP response element (MRE/CRE)-driven reporter gene assay; format: functional, cell-based
T2 sequence (P32301 whole entry): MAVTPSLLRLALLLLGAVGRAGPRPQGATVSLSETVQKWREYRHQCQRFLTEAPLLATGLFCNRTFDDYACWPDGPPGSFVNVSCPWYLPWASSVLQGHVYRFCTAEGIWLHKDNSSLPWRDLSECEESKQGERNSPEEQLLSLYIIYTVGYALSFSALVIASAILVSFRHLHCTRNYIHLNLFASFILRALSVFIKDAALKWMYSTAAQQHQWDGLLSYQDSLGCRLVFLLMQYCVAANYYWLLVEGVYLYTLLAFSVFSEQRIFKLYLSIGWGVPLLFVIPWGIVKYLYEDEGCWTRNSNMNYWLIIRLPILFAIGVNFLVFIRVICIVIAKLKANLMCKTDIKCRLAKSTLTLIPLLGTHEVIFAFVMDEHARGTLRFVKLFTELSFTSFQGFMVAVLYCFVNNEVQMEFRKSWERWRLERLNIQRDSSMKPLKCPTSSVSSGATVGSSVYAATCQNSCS
In short: (§2)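 Stable HEK293 line co-expressing rat GLP-1R (pCMV-Tag2B) and a luciferase reporter with 3× MRE plus 1× CRE, seeded at 40000 cells/well and cultured overnight. Compounds in DMSO or GLP-1(7−37) were added for 6 h, then cells were lysed and luciferase read (Steady-Glo). The 10 nM GLP-1 maximum was taken as 100%. Mean ± SEM of two independent experiments; some values come from a single run.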

[3] = target: T2, Glucagon-like peptide 1 receptor; assay: Inhibition of [125I]GLP1 (7-36) amide binding to rat GLP1R expressed in HEK293 cells; format: cell-based
In short: (§3)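 Membranes (17 μg protein) from HEK293 cells stably expressing rat GLP-1R were preincubated 5 h at 4 °C with FlashBlue beads (150 μg). Then 40 pM [125I]GLP-1(7−36) amide or [125I]Exendin(9−39) was added with aprotinin 2 μg/mL, leupeptin 100 μM and test compound at varied concentrations. Incubated overnight at 4 °C, then bound radioactivity counted. Mean ± SEM of two independent experiments.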

[4] = target: T3, Glucagon-like peptide 1 receptor (Rattus norvegicus) (UniProt P32301); assay: Inhibition of [125I]Exendin (9-39) binding to rat GLP1R expressed in HEK293 cells; format: cell-based; set-up: concentration or dose not given beside the values; settings: concentration not given here; in short: as §3
T3 sequence (whole entry): T2 sequence (P32301 whole entry)

[5] = target: T3, Glucagon-like peptide 1 receptor (Rattus norvegicus); assay: Agonist activity at rat GLP1R expressed in HEK293 cells assessed as stimulation of cAMP levels incubated for 6 hrs by multiple response element/cAMP response element (MRE/CRE)-driven reporter gene assay relative to 10 nM GLP1; format: functional, cell-based; in short: as §2
[6] = target: T3, Glucagon-like peptide 1 receptor (Rattus norvegicus); assay: Inhibition of [125I]GLP1 (7-36) amide binding to rat GLP1R expressed in HEK293 cells relative to untreated control; format: cell-based; set-up: concentration or dose not given beside the values; settings: concentration not given here; in short: as §3
[7] = target: Glucagon receptor (Homo sapiens) (UniProt P47871); assay: Agonist activity at human glucagon receptor expressed in HEK293 cells assessed as stimulation of cAMP levels incubated for 6 hrs by multiple response element/cAMP response element (MRE/CRE)-driven reporter gene assay; format: functional, cell-based; in short: as §1
[8] = test system: Mus musculus; assay: Reduction of body weight in C57BL/6J mouse diet-induced obesity model dosed intraperitoneally 3 times per week for 28 days by chronic weight loss study; format: functional, organism-based
In short: (§4)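 Male C57BL/6J mice (8 weeks at start, 18−20 g) kept on high-fat diet (60% fat) for 12 weeks, then randomised by body weight to groups of n = 8−9. Dosed ip Monday/Wednesday/Friday for 28 days with 0, 0.3, 1 or 3 mg in 1% DMSO/20% PEG400/saline, pH 7.4. Body weight recorded daily; a standard-chow group (n = 8) served as reference.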

[9] = test system: Mus musculus; assay: Inhibition of acute food intake in intraperitoneally dosed C57BL/6J mouse measured 6 hrs post dose; format: functional, organism-based
In short: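 Male C57BL/6J mice (6 weeks, 18−20 g) fasted overnight and given a single ip dose of 0.1, 0.3, 1 or 3 mg or vehicle (1% DMSO, 20% PEG400 in saline). Mice housed singly with a preweighed food pellet, reweighed every 15 or 30 min for 6 h to give cumulative intake. n ≥ 6 per group; mean ± SEM.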

[10] = test system: Mus musculus; assay: Reduction of body weight in C57BL/6J mouse diet-induced obesity model at 3 mg, ip dosed 3 times per week for 28 days by chronic weight loss study; format: functional, organism-based; in short: as §4

Sequence of Glucagon receptor (Homo sapiens) (P47871 whole entry): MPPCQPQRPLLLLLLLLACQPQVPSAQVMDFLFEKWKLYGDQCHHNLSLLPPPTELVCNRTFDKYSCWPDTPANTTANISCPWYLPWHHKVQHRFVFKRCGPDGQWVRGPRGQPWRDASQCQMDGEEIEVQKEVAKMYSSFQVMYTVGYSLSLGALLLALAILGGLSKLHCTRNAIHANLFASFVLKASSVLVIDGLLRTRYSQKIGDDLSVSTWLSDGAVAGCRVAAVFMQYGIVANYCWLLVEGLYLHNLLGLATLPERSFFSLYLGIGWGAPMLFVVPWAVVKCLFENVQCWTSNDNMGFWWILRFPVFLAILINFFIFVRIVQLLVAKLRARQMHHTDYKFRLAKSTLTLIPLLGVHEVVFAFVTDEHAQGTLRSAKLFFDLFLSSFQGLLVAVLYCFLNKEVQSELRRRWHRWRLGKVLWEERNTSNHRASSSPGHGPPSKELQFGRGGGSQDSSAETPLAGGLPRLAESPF

Molecule | Activity [1] | EC50 [2] | IC50 [3] | inhibition [4] | Efficacy [5] | inhibition [6] | Activity [7] | Activity [8] | inhibition [9] | Activity [10]
CC[C@H](C)[C@H](NC(=O)[C@H](Cc1ccccc1)NC(=O)[C@H](CC(=O)O)NC(=O)[C@H](CCCNC(=N)N)NC(=O)[C@H](C)NC(=O)[C@H](C)NC(=O)[C@H](CC(C)C)NC(=O)[C@H](CC(N)=O)NC(=O)[C@H](CC(=O)O)NC(=O)[C@H](CC(C)C)NC(=O)[C@@H](NC(=O)[C@@H](NC(=O)[C@H](CC(N)=O)NC(=O)[C@H](CCSC)NC(=O)[C@H](CCC(=O)O)NC(=O)[C@H](CC(=O)O)NC(=O)[C@H](CO)NC(=O)[C@H](Cc1ccccc1)NC(=O)[C@H](CO)NC(=O)CNC(=O)[C@H](CC(=O)O)NC(=O)[C@H](C)NC(=O)[C@@H](N)Cc1cnc[nH]1)[C@@H](C)O)[C@@H](C)CC)C(=O)N[C@@H](CC(N)=O)C(=O)N[C@@H](Cc1c[nH]c2ccccc12)C(=O)N[C@@H](CC(C)C)C(=O)N[C@H](C(=O)N[C@@H](CCC(N)=O)C(=O)N[C@H](C(=O)N[C@@H](CCCCN)C(=O)N[C@H](C(=O)N[C@H](C(=O)N[C@@H](CC(=O)O)C(=O)N[C@@H](CCCNC(=N)N)C(=O)O)[C@@H](C)O)[C@@H](C)CC)[C@@H](C)O)[C@@H](C)CC | Active |  |  |  |  |  |  |  |  | 
CC[C@H](C)[C@H](NC(=O)[C@H](Cc1ccccc1)NC(=O)[C@H](CCC(=O)O)NC(=O)[C@H](CCCCN)NC(=O)[C@H](C)NC(=O)[C@H](C)NC(=O)[C@H](CCC(N)=O)NC(=O)CNC(=O)[C@H](CCC(=O)O)NC(=O)[C@H](CC(C)C)NC(=O)[C@H](Cc1ccc(O)cc1)NC(=O)[C@H](CO)NC(=O)[C@H](CO)NC(=O)[C@@H](NC(=O)[C@H](CC(=O)O)NC(=O)[C@H](CO)NC(=O)[C@@H](NC(=O)[C@H](Cc1ccccc1)NC(=O)[C@@H](NC(=O)CNC(=O)[C@H](CCC(=O)O)NC(=O)[C@H](C)NC(=O)[C@H](Cc1cnc[nH]1)NC(=O)[C@H](CCCNC(=N)N)NC(=O)[C@H](CCC(=O)O)NC(=O)[C@H](Cc1ccccc1)NC(=O)[C@H](CCC(=O)O)NC(=O)[C@H](CC(=O)O)NC(=O)[C@@H](N)Cc1cnc[nH]1)[C@@H](C)O)[C@@H](C)O)C(C)C)C(=O)N[C@@H](C)C(=O)N[C@@H](Cc1c[nH]c2ccccc12)C(=O)N[C@@H](CC(C)C)C(=O)N[C@H](C(=O)N[C@@H](CCCCN)C(=O)NCC(=O)N[C@@H](CCCNC(=N)N)C(=O)NCC(=O)O)C(C)C | inactive | 0.09 nM | 1 nM | 97% | 100% | 100% |  |  |  | 
GLUCAGON |  |  |  |  |  |  | Active |  |  | 
COc1cc([C@H]2[C@](NC(=O)c3ccc(NC(=O)C(C)C)cc3)(C(=O)O)[C@@H](c3ccc(OC(=O)c4cccs4)c(OC)c3)[C@]2(NC(=O)c2ccc(NC(=O)C(C)C)cc2)C(=O)O)ccc1OC(=O)c1cccs1 |  | 203 nM | 300 nM | 49.7% | 73.6% | 58.2% |  | Dose-dependent effect | Active | 
COc1cc([C@H]2[C@](NC(=O)c3ccc(NC(=O)OC(C)(C)C)cc3)(C(=O)O)[C@@H](c3ccc(OC(=O)c4cccs4)c(OC)c3)[C@]2(NC(=O)c2ccc(NC(=O)OC(C)(C)C)cc2)C(=O)O)ccc1OC(=O)c1cccs1 (stereo in doubt; 3) | inactive |  |  | 63.1% | 96.7% | 87.2% | inactive |  |  | Active
COc1cc([C@H]2[C@](NC(=O)c3ccc(NC(=O)OC(C)(C)C)cc3)(C(=O)OC)[C@@H](c3ccc(OC(=O)c4cccs4)c(OC)c3)[C@]2(NC(=O)c2ccc(NC(=O)OC(C)(C)C)cc2)C(=O)OC)ccc1OC(=O)c1cccs1 |  | > 20000 nM | > 20000 nM | < 15% | < 15% | < 15% |  |  |  | 
COc1cccc([C@H]2[C@](NC(=O)c3ccc(NC(=O)OC(C)(C)C)cc3)(C(=O)O)[C@@H](c3cccc(OC)c3)[C@]2(NC(=O)c2ccc(NC(=O)OC(C)(C)C)cc2)C(=O)O)c1 |  | > 20000 nM | > 20000 nM | < 15% | < 15% | < 15% |  |  |  | 
